Activity calls are given as the source filed them. The calls are words filed in the database; no cut-off is given here.
Legend:
A549 [1] = experiment: Cellular uptake in human A549 cells incubated for 1 hr followed by compound washout measured at 1 hr by HPLC-MS/MS analysis; format: ADME, cell-based; details: a549, 1 h
Summary of the method: (§1)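 A549 cells (wild-type EGFR) exposed to 1 µM extracellular compound for 1 h; intracellular content quantified by HPLC-ESI-MS/MS immediately after or 8 h after removal of compound (drug-free incubation) as pmol/mg protein; converted to µM using average cell volume per mg protein estimated from equilibrium distribution of 3-O-methyl-D-[1-³H]glucose in A549 cells.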

A549 [2] = experiment: Cellular uptake in human A549 cells incubated for 1 hr followed by compound washout measured after 8 hrs by HPLC-MS/MS analysis; format: ADME, cell-based; details: a549, 1 h; summary of the method: as §1
[3] = target: T1, Epidermal growth factor receptor (Homo sapiens, UniProt P00533)
[4] = Stability of the compound in human A549 cell lysates up to 24 hrs in presence of cysteine; format: physicochemical; details: a549, 24 h
Summary of the method: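 Compound incubated with A549 cell lysate plus molar excess of cysteine as trapping reagent; cysteine conjugate formation monitored by HPLC–MS for up to 24 h.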

[5] = target: T1, Epidermal growth factor receptor; details: A549, at 1 µM
[6] = target: T1, Epidermal growth factor receptor; experiment: Inhibition of wild type EGFR autophosphorylation in human A549 cells incubated for 1 hr followed by compound washout measured after 8 hrs by Western blot analysis; format: cell-based
[7] = Percentage unbound in human A549 cells at 1 uM after 4 hrs by equilibrium dialysis method; format: ADME, cell-based
[8] = target: T1, Epidermal growth factor receptor; details: at 1 µM
[9] = target: T1, Epidermal growth factor receptor; experiment: Inhibition of wild type EGFR autophosphorylation in human A549 cells at 1 uM incubated for 1 hr followed by compound washout measured after 8 hrs by Western blot analysis; format: cell-based
Summary of the method: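 A549 cells expressing wild-type EGFR treated 1 h with inhibitor at 1 µM, then washed with drug-free medium; EGFR autophosphorylation in intact cells read by Western blot 8 h after compound removal; percent inhibition as mean of at least two independent experiments ± SEM.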

[10] = target: T1, Epidermal growth factor receptor; experiment: Inhibition of wild type EGFR autophosphorylation in human A549 cells incubated for 1 hr followed by compound washout measured at 1 hr by Western blot analysis; format: cell-based

T1 sequence (P00533 whole entry): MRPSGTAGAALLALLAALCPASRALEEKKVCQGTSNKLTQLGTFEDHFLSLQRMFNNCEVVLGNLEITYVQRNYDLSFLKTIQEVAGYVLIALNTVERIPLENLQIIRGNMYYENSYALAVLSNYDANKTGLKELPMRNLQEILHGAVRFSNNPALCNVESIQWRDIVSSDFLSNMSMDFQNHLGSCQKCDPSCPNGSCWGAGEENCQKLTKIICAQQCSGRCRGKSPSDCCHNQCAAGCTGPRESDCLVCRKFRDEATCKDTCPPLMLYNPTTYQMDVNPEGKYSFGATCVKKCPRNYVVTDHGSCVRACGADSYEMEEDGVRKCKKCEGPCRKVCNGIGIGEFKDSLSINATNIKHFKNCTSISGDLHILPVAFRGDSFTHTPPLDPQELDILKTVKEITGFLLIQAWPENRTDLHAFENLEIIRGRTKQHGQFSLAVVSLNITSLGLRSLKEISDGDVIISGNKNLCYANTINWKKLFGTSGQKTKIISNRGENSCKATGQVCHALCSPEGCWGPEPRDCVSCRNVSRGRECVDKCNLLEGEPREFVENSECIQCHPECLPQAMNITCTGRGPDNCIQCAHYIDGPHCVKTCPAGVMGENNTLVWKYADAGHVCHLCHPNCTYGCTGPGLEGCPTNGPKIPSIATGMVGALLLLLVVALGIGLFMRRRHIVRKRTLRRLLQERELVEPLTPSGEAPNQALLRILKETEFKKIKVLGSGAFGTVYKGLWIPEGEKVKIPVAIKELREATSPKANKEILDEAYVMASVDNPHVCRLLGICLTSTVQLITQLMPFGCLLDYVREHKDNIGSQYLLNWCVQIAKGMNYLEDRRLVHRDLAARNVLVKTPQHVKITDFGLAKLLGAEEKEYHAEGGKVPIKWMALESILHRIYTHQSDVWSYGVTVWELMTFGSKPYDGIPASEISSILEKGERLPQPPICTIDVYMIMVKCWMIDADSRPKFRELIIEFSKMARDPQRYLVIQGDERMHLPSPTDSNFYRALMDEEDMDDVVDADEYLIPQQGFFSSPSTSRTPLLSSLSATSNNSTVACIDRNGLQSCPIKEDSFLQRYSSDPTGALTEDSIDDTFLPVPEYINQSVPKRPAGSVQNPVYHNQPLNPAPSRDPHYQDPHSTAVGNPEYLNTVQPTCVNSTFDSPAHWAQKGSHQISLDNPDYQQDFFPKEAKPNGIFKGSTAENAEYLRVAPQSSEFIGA

Drug uptake (A549 [1]) [µM]	Drug uptake (A549 [2]) [µM]	IC50 [3] [nM]	Stability [4]	inhibition [5] [%]	IC50 [6] [nM]	fraction unbound at 4 h, 1 µM [7]	inhibition [8]	inhibition [9] [%]	IC50 [10] [nM]	SMILES
147	7.2	0.63	Stable	98	13.5	0.157	inactive	96	5.7	O=C(CCCN1CCCCC1)Nc1ccc2ncnc(Nc3cccc(Br)c3)c2c1
240	3.6		Stable							O=C(COc1c(F)c(F)c(F)c(F)c1F)Nc1ccc2ncnc(Nc3cccc(Br)c3)c2c1
72	0.7		Stable							O=C(CCOc1ccccc1)Nc1ccc2ncnc(Nc3cccc(Br)c3)c2c1
271	2.3					0.322				COc1cc2ncnc(Nc3ccc(F)c(Cl)c3)c2cc1OCCCN1CCOCC1 [GEFITINIB]

More lines, now with the values behind:

SMILES	Drug uptake (A549 [1]) [µM]	Drug uptake (A549 [2]) [µM]	IC50 [3] [nM]	Stability [4]	inhibition [5] [%]	IC50 [6] [nM]	fraction unbound at 4 h, 1 µM [7]	inhibition [8]	inhibition [9] [%]	IC50 [10] [nM]
CN(C)CCC(=O)Nc1ccc2ncnc(Nc3cccc(Br)c3)c2c1	26	< 0.05								
C=CC(=O)Nc1ccc2ncnc(Nc3cccc(Br)c3)c2c1	< 0.05	< 0.05								
Nc1ccc2ncnc(Nc3cccc(Br)c3)c2c1	13	< 0.05								
Brc1cccc(Nc2ncnc3ccc(NCCCN4CCCCC4)cc23)c1	324	105	0.41		95	14.1	0.077		90	1.7
